Activity calls are given as the source filed them. No cut-off for these calls is given here.

This note sets out measurements from ChEMBL document CHEMBL4017544 (J Med Chem, 2017).

For data set [1], the target named is Kelch-like ECH-associated protein 1 (Homo sapiens) (UniProt Q14145). The experiment in a line: Inhibition of Keap1/Nrf2 (unknown origin) interaction transfected in HEK293 cells assessed as upregulation of NQO1 mRNA expression at 200 to 1000 nM after 48 hrs by quantitative RT-PCR analysis. Format: cell-based. The method, boiled down: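 HEK293 cells (ATCC; high-glucose DMEM, 10% FBS) were treated in triplicate for 48 h. For the reporter read-out, cells were transfected with an ARE-dependent luciferase plasmid and luciferase activity was measured. For mRNA, total RNA was extracted with TRIzol and reverse transcribed, and target transcripts were quantified by qRT-PCR relative to GAPDH using the 2−ΔΔCt method. Three independent experiments, mean ± SD.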
Chain of Kelch-like ECH-associated protein 1 (Homo sapiens) (Q14145 whole entry): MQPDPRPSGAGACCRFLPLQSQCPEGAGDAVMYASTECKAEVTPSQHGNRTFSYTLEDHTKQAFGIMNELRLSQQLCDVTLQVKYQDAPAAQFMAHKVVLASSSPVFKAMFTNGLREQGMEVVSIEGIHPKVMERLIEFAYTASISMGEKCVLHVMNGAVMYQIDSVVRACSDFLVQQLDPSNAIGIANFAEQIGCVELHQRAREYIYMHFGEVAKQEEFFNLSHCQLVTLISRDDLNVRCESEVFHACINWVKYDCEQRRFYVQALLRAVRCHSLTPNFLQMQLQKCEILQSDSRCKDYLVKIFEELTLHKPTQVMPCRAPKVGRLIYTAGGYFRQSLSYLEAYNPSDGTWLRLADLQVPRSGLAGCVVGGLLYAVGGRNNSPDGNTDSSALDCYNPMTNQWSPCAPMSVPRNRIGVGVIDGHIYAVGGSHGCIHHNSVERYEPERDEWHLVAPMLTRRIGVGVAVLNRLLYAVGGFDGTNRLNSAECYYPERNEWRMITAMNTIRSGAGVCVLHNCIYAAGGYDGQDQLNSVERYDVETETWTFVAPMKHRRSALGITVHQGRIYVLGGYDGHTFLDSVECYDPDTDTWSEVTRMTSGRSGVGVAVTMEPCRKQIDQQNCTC

For data set [2], the target named is T1, Inhibitor of nuclear factor kappa-B kinase subunit beta (Homo sapiens) (UniProt O14920).
T1 sequence (whole entry): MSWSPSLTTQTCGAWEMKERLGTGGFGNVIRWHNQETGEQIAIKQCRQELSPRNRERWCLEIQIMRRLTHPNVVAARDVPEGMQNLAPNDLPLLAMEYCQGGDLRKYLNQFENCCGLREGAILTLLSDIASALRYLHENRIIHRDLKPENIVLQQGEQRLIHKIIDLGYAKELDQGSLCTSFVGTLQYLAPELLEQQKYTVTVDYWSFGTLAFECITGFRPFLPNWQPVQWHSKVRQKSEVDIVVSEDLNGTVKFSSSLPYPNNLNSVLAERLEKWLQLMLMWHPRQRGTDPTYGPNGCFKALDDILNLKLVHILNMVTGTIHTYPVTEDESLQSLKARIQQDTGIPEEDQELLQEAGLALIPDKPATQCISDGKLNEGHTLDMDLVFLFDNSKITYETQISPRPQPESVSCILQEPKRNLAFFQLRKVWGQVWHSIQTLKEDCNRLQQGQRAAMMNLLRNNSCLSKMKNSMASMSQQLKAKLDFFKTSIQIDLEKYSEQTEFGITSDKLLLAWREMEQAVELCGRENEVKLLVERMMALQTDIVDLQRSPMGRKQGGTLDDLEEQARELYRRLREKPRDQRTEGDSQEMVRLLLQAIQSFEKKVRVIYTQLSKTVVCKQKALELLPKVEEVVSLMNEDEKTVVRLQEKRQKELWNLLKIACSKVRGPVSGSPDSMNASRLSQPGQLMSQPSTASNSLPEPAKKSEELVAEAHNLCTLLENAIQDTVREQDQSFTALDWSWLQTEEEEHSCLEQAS
The data set is described as follows: Inhibition of IKKbeta (unknown origin) transfected in HEK293 cells assessed as reduction in TNFalpha-induced upregulation of iNOS mRNA expression at 200 to 1000 nM administered 6 hrs after TNFalpha stimulation measured for 24 hrs by quantitative RT-PCR analysis. Format: cell-based. The method in brief: (§1)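 HEK293 cells pretreated with TNF-α (10 ng/mL) for 6 h, then given compound at 200 or 1000 nM for 24 h, in triplicate; iNOS, COX2 and MCP-1 mRNA relative to GAPDH by quantitative RT-PCR, 2−ΔΔCt method; mean ± SD from three experiments.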

For data set [3], the target named is T1, Inhibitor of nuclear factor kappa-B kinase subunit beta (Homo sapiens). The experiment in a line: Inhibition of IKKbeta (unknown origin) transfected in HEK293 cells assessed as reduction in TNFalpha-induced upregulation of MCP1 mRNA expression at 200 to 1000 nM administered 6 hrs after TNFalpha stimulation measured for 24 hrs by quantitative RT-PCR analysis. Format: cell-based. The method in brief:
as §1

Data set [4] has as its system Mus musculus. The experiment in a line: Antidiabetic nephropathic activity in db/db mouse assessed as increase in urinary creatinine at 0.65 mg/kg, ip administered thrice per week for 12 consecutive weeks measured at 24 hrs post 11 week administration. Format: functional, organism-based. The method in brief:
(§2)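 Male db/db mice, 8 weeks old, randomized; ip vehicle (5% Tween-80 in 0.9% saline) or drug three times weekly for 12 weeks, n = 6 per group. After 11 weeks, 24 h urine collected for volume, albumin and creatinine, with UACR calculated; blood then sampled for plasma BUN and uric acid. Mean ± SD, one-way ANOVA with Tukey test.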

The nature of data set [5]: Half life in Sprague-Dawley rat at 10 mg/kg, iv measured up to 24 hrs by LC-MS/MS analysis. Format: ADME, organism-based. The settings on record: in vivo. The method, boiled down:
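Rats dosed intravenously at 10 mg/kg; blood drawn from suborbital vein at 0, 2, 5, 15, 30, 60 min and 1.5, 2, 4, 6, 8, 12, 24 h; plasma levels by LC-MS/MS; parameters from concentration–time profiles, mean ± SD, n = 3.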

Data set [6] in a line: Volume of distribution at steady state in Sprague-Dawley rat at 10 mg/kg, iv measured up to 24 hrs by LC-MS/MS analysis. Format: ADME, organism-based. To be noted: in vivo, read-out: Vdss. The method, boiled down:
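Rats received a single 10 mg/kg i.v. dose. Blood was drawn from the suborbital vein at 0, 2, 5, 15, 30 and 60 min and at 1.5, 2, 4, 6, 8, 12 and 24 h, and plasma was analyzed by LC-MS/MS. n = 3, mean ± SD.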

The test system of another data set is H9c2. The experiment in a line: Cytotoxicity against rat H9c2 cells assessed as reduction in cell viability after 24 hrs by MTT assay. It counts as cell-based. To be noted: H9c2, 24 h. The method in brief:
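HEK293 or H9C2 cells grown in high-glucose DMEM with 10% FBS, exposed to compound for 24 h; viability by MTT, IC50 calculated.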

Data set [7] addresses T1, Inhibitor of nuclear factor kappa-B kinase subunit beta (Homo sapiens). The experiment in a line: Inhibition of IKKbeta (unknown origin) transfected in HEK293 cells assessed as reduction in TNFalpha-induced upregulation of COX2 protein expression at 200 to 1000 nM administered 6 hrs after TNFalpha stimulation measured for 24 hrs by Western blot method. It counts as cell-based. The method, boiled down:
(§3)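 HEK293 cells pretreated with TNF-α (10 ng/mL) for 6 h, then given compound at 200 or 1000 nM for 24 h, in triplicate; nuclear and cytosolic p65, iNOS and COX2 protein by western blot; mean ± SD from three experiments.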
In general terms: A western blot detects proteins with antibodies after separation by electrophoresis.

The target is the same in data set [8]. The experiment in a line: Inhibition of IKKbeta (unknown origin) transfected in HEK293 cells assessed as reduction in TNFalpha-induced upregulation of iNOS protein expression at 200 to 1000 nM administered 6 hrs after TNFalpha stimulation measured for 24 hrs by Western blot method. Format: cell-based. The method in brief: as §3
In data set [9] the target is Kelch-like ECH-associated protein 1 (Homo sapiens) (UniProt Q14145). The data set is described as follows: Inhibition of Keap1/Nrf2 (unknown origin) interaction transfected in HEK293 cells assessed as increase in cytosolic NQO1 levels at 200 to 1000 nM after 48 hrs by Western blot analysis. Format: cell-based. The method, boiled down: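 HEK293 cells grown in high-glucose DMEM with 10% FBS were treated in triplicate at 200 or 1000 nM for 48 h. Nuclear and cytosolic Nrf2, HO-1 and cytoplasmic NQO1 were measured by western blot with specific antibodies, with TBP and β-actin among the probed proteins. The nuclear/cytosolic Nrf2 ratio was derived from these blots. Three independent experiments, mean ± SD.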

The test system of data set [10] is Mus musculus. The experiment in a line: Antidiabetic nephropathic activity in db/db mouse assessed as increase in urinary creatinine at 1 to 2 mg/kg, ip administered thrice per week for 12 consecutive weeks measured at 24 hrs post 11 week administration. Format: functional, organism-based. The method in brief:
as §2

A short description of data set [11]: Drug level in Sprague-Dawley rat kidney at 30 mg/kg, ip measured at 30 mins by LC-MS/MS analysis. The settings on record: read-out: Drug uptake. Format: ADME, organism-based. The method in brief:
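Rats given a single ip injection, 20 mg/kg (0.04 mmol) of CDDO-Me or 30 mg/kg (0.04 mmol) of the prodrug; heart, kidney and liver collected over time; parent compound and liberated CDDO-Me measured by LC-MS/MS.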

As for `COC(=O)[C@]12CCC(C)(C)C[C@H]1[C@H]1C(=O)C=C3[C@@]4(C)C=C(C#N)C(=O)C(C)(C)[C@@H]4CC[C@@]3(C)[C@]1(C)CC2` [BARDOXOLONE METHYL], the inhibition entry in data set [1], in [2], in data set [3], in data set [7], in [8] and in [9] was “Active” throughout. Also, the outcome with Mus musculus [4] was Active. The compound also gave a half-life in [5] of 4.41 h. Besides, the Vd in data set [6] worked out at 29.1 L/kg. In the data set with H9c2, the IC50 was found to be 5.2 µM.
Consider `COC(=O)[C@@H](N)CCC(=O)Nc1ccc(COC2=C(C#N)[C@H](O)[C@]3(C)C4=CC(=O)[C@@H]5[C@@H]6CC(C)(C)CC[C@]6(C(=O)OC)CC[C@@]5(C)[C@]4(C)CC[C@H]3C2(C)C)cc1`, for which the inhibition entry in [1], in data set [2], in [3], in data set [7] and in data set [8] was “Active” each time. For the same compound, the result in the data set with Mus musculus [10] was Active. This compound also gave a half-life in data set [5] of 1.31 h. Further, the Vd in data set [6] is 35.1 L/kg. For the same compound, in [11], the concentration at 0.5 h is 1000 ng/g. For the same compound, in the data set with H9c2, the 50% inhibitory concentration (IC50) is 112 µM.

In general, half-life refers to how long it takes for the measured level to halve. Low values mean fast loss, high ones slow loss. By IC50 is commonly meant the concentration that gives 50% inhibition.
